Experimental data from the EternaBench riboswitch data.

Test system: MS2 coat protein
Test: apparent Kd, MS2 coat protein; higher = weaker binding; RNA-MaP array; FMN 200 µM where present
How it was run: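 In 100 mM Tris-HCl pH 7.5, 80 mM KCl, 4 mM MgCl2, BSA, DTT, yeast tRNA and Tween-20, SNAP-549-labelled MS2 coat protein was titrated from 0.7 or 1.5 nM, doubling to 3 µM, over designs transcribed by stalled E. coli RNA polymerase on Illumina sequencing-chip clusters. This was done first without ligand, then with ligand held constant. After green signal was normalised to red-channel RNA signal and control-cluster median Fmax, the apparent Kd was taken as the median of filtered per-cluster binding-curve fits.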

[1] = designed as: OFF switch for flavin mononucleotide, no ligand
[2] = ligand present: flavin mononucleotide, designed as: OFF switch for flavin mononucleotide
[3] = designed as: ON switch for flavin mononucleotide, no ligand
[4] = ligand present: flavin mononucleotide, designed as: ON switch for flavin mononucleotide

| Sequence | apparent Kd [1] | apparent Kd [2] | apparent Kd [3] | apparent Kd [4] |
| --- | --- | --- | --- | --- |
| CUGCUCCGUGUAGGAUAUGCGUACAACCAAUAUGCAGAAGGACAUGAGGAUCACCCAUGUAUGUUAUUAUCACGUGAAGCGUCC | 22.3 nM | 61.1 nM | – | – |
| CUGCUCGUAGAGAAGGCGUGGGCACAUGAGGAUCACCCAUGUCGCAGUACGAGGAUAUUUGCCGGCCCGCCCAAAAUGGCGCGA | – | – | 220 nM | 96.2 nM |
| CUGGAUCACGCAGGAUAUUACAUGAGGAUCACCCAUGUCAGGACUGCAAUAUCGUCUCCUCGUUGUGAGAAGGGCGGAAUCAUU | 14.6 nM | 26.3 nM | – | – |
| CUGGUGUCAGGAUAUGCAUAGCAGUGACCGAAACCCGGUCAGCAGAAGGGACAUGAGGAUCACCCAUGUUAAUA | 23 nM | 64.1 nM | – | – |
| CUGGUGUGAGGAUAUCUACGCCAUGUCUUUGACAUGGCGCAAGAGAAGGCACAUGAGGAUCACCCAUGUACUUC | 21.7 nM | 74.4 nM | – | – |
| CUGGUGUUAGGAUAUUCGAGGCUGCCUCGGAGACGAGGGUAGGAGAAGGGACAUGAGGAUCACCCAUGUGCUCC | 34.4 nM | 37.6 nM | – | – |
| CUGGUUGUCGUAGGAUAUGUAGGAUAUUCCUACAUGAGGAUCACCCAUGUUCGCAUGGAAGAAAGACAGAAGGACGAUGACCAG | – | – | 816 nM | 50.2 nM |
| CUGUCGAUAUCAGGAUAUCGAUUAAUUACAUGAGGAUCACCCAUGUUGACAUGGAAUAUAACUUGCGAGAAGGGAUUACGAUAG | – | – | 28.3 nM | 22.3 nM |
| CUUAUGUGAGGAUAUGGUGUUGGCCACAGGAAAAAGAUCCUCCAGAAGGCACAUGAGGAUCACCCAUGUAGUGA | 39.7 nM | 147 nM | – | – |
| CUUAUUAAACAAGGAUAUCAUUUGUGUACAAGUUUUACAUGAGGAUCACCCAUGUUAAAUGGUUUUGAGAAGGUGUUUAGAACU | – | – | 58.4 nM | 31.5 nM |
| CUUCCAGUUGCAGGAUAUCGGGAGGAGAGAUUACGAGAAGGGCAACAUGAGGAUCACCCAUGUAUGUGCUUGGGACAACCUAUC | 13.2 nM | 38.2 nM | – | – |
| CUUCGACAUGAGGAUCACCCAUGUCAGGAUAUUGUGUAUCGGGUGUUGGACGGAUAGGCAAGAAGGGAUGUGUG | 34.7 nM | 30.1 nM | – | – |
| CUUGGUACUCGAGGAUAUCACAUGAACUACCGAACAUGAGGAUCACCCAUGUGAGAAGGCGAGUUCUGUCCGAUAAAAUUACUC | 6.68 nM | 11 nM | – | – |
| CUUGUGUUAGGAUAUGCGCCCUGAAGUGGCAGGGCCAGAGAGCAGAAGGGACAUGAGGAUCACCCAUGUGUGAC | 84.3 nM | 127 nM | – | – |
| CUUGUGUUAGGAUAUGCGCCCUGCAAAAGCAAGGCCAGAGAGCAGAAGGAACAUGAGGAUCACCCAUGUGUGAC | 55.8 nM | 57.7 nM | – | – |
| CUUGUUUAAGUGAGGAUAUACUGUUAGUAAUGAUUGUAGAAGGUACAUGAGGAUCACCCAUGUUUAUUUAUAUU | 17.8 nM | 16.7 nM | – | – |
| CUUUCGUGAGGAUAUCAGUAGUAAAAAAAUAAAAUUACUACUGAGAAGGCACAUGAGGAUCACCCAUGUUCCUC | 21.8 nM | 143 nM | – | – |
| CUUUCGUGAGGAUAUGUGGCUUCAAUCGUGAGAUCGAGGCUACAGAAGGCACAUGAGGAUCACCCAUGUUCCUC | 37.9 nM | 388 nM | – | – |
| CUUUUGUGAGGAUAUCAGGUGUGCUAGCGUACUGGUACAUCUGAGAAGGCACAUGAGGAUCACCCAUGUUUCUU | 32.9 nM | 75.5 nM | – | – |
| CUUUUGUGAGGAUAUCAGUAGUAAAAAAAUAAAAUUACUAUUGAGAAGGCACAUGAGGAUCACCCAUGUUCCUC | 34.5 nM | 168 nM | – | – |
| CUUUUGUGAGGAUAUCAGUAGUAAAAAAUUAAAAUUACUACUGAGAAGGCACAUGAGGAUCACCCAUGUUCCUC | 40.1 nM | 284 nM | – | – |

| Sequence | apparent Kd [1] | apparent Kd [2] | apparent Kd [3] | apparent Kd [4] |
| --- | --- | --- | --- | --- |
| CUUUUGUGAGGAUAUCAGUAGUAAAAGAAUAAAAUUACUACUGAGAAGGCACAUGAGGAUCACCCAUGUUCCUC | 42.5 nM | 239 nM | – | – |
| CUUUUGUGAGGAUAUCAGUAGUAGAACAAUAGUACUACUACUGAGAAGGCACAUGAGGAUCACCCAUGUUUCUC | 62.3 nM | 302 nM | – | – |
| CUUUUGUGAGGAUAUCAGUAGUUAAAAAAUAAAAUUACUACUGAGAAGGCACAUGAGGAUCACCCAUGUUCCUC | 42.5 nM | 308 nM | – | – |
| CUUUUGUGAGGAUAUCAGUAUUAAAUAAAUAAAAUUACUACUGAGAAGGCACAUGAGGAUCACCCAUGUUCCUC | 33.4 nM | 201 nM | – | – |
| CUUUUGUGAGGAUAUUUGUAGUAAAUAAAUAAAAUUACUACUGAGAAGGCACAUGAGGAUCACCCAUGUUCCUC | 24.3 nM | 156 nM | – | – |
| GAAAACCAAGGAUAUACAUGAGGAUCACCCAUGUAGGUUGGGACGCCAUAAAGGCGAUGUAGAAGGUGGGAAAA | 21.9 nM | 33.6 nM | – | – |
| GAAAAGGUAGGAUAUACGAAAAAAAAGGGUAGAAAAAAAAAACAUGAGGAUCACCCAUGUAGAAGGACCAAAAG | 39.6 nM | 93.2 nM | – | – |
| GAAAAGGUAGGAUAUACGAAAAAAAAGGGUAGAAAAAAAGCACAUGAGGAUCACCCAUGUAGAAGGACCAAAAG | 36.7 nM | 132 nM | – | – |
| GAAAUAAUGUAAGGAUAUACAUGAGGAUUUCUCGUAGAAGGUACAAGACAUGAGGAUCACCCAUGUGUCGCUCCGUAGAGCGUA | – | – | 308 nM | 299 nM |
| GAACGUGACAUGAGGAUCACCCAUGUUGCCUUGGCCAGGUCGUAGGAUAUCCUGAUGAUUAAUUUGGAGAAGGGCGACUGGGAG | – | – | 36.1 nM | 15.3 nM |
| GAACUGAAGCAUAGCUUUAGUCGUACAUGAGGAUCACCCAUGUAGGAUAUAGUAGGCAUAGCUUACUAGAAGGAUAGAGUGAUC | 254 nM | 106 nM | – | – |
| GAAGAGACAGGAUAUACAUGAGGAUCACCCAUGUGAGUAUGUUGGAGGCGGAGGAGGUGUAGAAGGGUCAAAGA | 24.3 nM | 26.1 nM | – | – |
| GAAGCACACAUUAACAUGAGGAUCACCCAUGUCAAAAGACAUGAGGAUAUGGAUCUGAAGAAGAUCCAGAAGGCAUUGUGCUAA | – | – | 388 nM | 25.6 nM |
| GAAGCACACAUUAACAUGAGGAUCACCCAUGUCAAAAGACGUGAGGAUAUGGAUCUGAAGAAGAUCCAGAAGGCACUGUGCUAA | – | – | 8.83 nM | 6 nM |
| GAAUACCUAGGAUAUACAUGAGGAUCACCCAUGUCAGUAGACUCGGAAAAGUCUCUCAGUAGAAGGAGGACCAG | 35.2 nM | 79.3 nM | – | – |
| GAAUCGAAAAUACGAGCAUGUACACAGGAUAUCCCGUGACAUGAGGAUCACCCAUGUAACACAUUGGAGAAGGGUGUUCACGUA | – | – | 153 nM | 14.8 nM |
| GAAUUCUCAGGAUAUGUGCGAAGUUACAUGAGGAUCACCCAUGUUAGCCCGUGUCUUUGAGCAGAAGGGAGAGGCU | 14 nM | 13.6 nM | – | – |
| GACAGCGACACAGGAUAUGUCAAUUUUACAUGAGGAUCACCCAUGUCCGAAGCAGAAGGGUGAUCGCACGCACACUAAGCCAUG | – | – | 86.5 nM | 98.3 nM |
| GACAUACAUGAGGAUCACCCAUGUUCAGAAGGACAAGGAUAUGUGUGGAAACCAUACUAUACAGAAGGUGUCUGUC | – | – | 37.6 nM | 19.9 nM |
| GACAUGAGGAUCACCCAUGUCCAUGCAAGAGUAGUUGAGACCAGAAGGACCUUGCGGAGCGCAGGGUAGGAUAUGGAGCCCUCA | – | – | 36.3 nM | 8.75 nM |
| GACAUGGGCUAGAAGGCCUAUCUAUUUAAGUACGAUUUAGAACAGCAUAGGAGGAUAUGGCUAACAUGAGGAUCACCCAUGUUC | – | – | 170 nM | 39.2 nM |
